Screening data (PubChem BioAssay)
In the library only some 1.6% were active in any assay of this set; here they are far more common.
FLuc inhib CS: Photinus pyralis luciferase inhibition counter-screen | ATPLite firefly luciferase biochemical luminescence, 10 min | actives 1.5% (n = 200,000) | inhibition, % at 10 µM;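 active means inhibition above about 50% when tested at 10 µM, limit read from the data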
Target sequence (P08659 whole entry, looked up): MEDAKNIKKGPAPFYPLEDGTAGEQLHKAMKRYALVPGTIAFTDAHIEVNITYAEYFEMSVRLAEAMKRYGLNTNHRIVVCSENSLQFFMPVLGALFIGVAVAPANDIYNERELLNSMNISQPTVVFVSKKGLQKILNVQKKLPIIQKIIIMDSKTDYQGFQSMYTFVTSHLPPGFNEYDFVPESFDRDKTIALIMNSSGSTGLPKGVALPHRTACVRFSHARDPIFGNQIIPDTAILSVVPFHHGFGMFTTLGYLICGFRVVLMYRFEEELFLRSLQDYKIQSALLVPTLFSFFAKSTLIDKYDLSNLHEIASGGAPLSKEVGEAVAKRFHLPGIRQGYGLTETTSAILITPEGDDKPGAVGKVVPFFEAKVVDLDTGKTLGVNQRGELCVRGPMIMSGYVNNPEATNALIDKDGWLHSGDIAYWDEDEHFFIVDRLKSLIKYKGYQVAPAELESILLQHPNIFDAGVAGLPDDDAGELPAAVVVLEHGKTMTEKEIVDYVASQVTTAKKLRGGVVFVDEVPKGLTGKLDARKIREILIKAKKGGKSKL
Platelet DG rel: platelet dense granule release activity. inhibition, %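 (compounds screened at 7.5 µM in platelet-rich plasma)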. actives 0.22% (n = 300,000). human platelet-rich plasma, SFLLRN dense granule ATP release, luminescence. AID 1663;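 active means mean replicate score, as percent of positive control, at or above 50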
PPC-1+TRAIL kill: PPC-1 cancer cell killing with TRAIL present | actives 0.41% (n = 220,000) | PPC-1 cells + TRAIL, ATPLite viability luminescence | cell killing (% activity), % at 4 µM or 5 µM;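 active means cell killing above 50% in the first pass at 4 µM, then a duplicate retest at 5 µM averaging 50% or more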;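 further: plate controls were cells with TRAIL plus DMSO for no effect and medium-only wells lacking cells for full effect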
FLuc act counter: firefly luciferase counter-screen for stimulation assays. P08659. ATPlite luciferase biochemical, luminescence, 10 min; 0 = ATP-free wells, 1 = DMSO control. activation factor at 10 µM. 200,000 tested, under 10 active. AID 1027;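 active means luciferase activation factor, scaled between plate controls, of at least 2 with compound at 10 µM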
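assay system = Luciferase/luciferin detection reagent, cell-free biochemical luciferase assay | also added = ATP substrate | times = 10 min post-reagent at room temperature | measured by = luminescence from luciferase reaction | measure = luciferase activation, seen as luminescence increase over controls | benchmarks = low control with PBS replacing ATP, high control enzyme plus ATP without compound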
C8 TRAIL sens: sensitizes caspase-8 expressing cells to TRAIL | NB7+C8 cells + TRAIL, ATPlite viability luminescence | inhibition (viability loss, TRAIL sensitization), % at 10 µM | actives 1% (n = 360,000);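 active means compounds causing at least 50% loss of cell viability in the single-dose screen, relative to plate controls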
PPC1 cytotox: PPC-1 cell cytotoxicity; shares compounds with PPC-1+TRAIL kill; PPC-1 viability, ATPlite luminescence, overnight; cytotoxicity, % at 5 µM; actives 50% (n = 1,200);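 active means reconfirmed compounds whose average cytotoxicity reaches 50% or more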;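 further: 0% = DMSO-treated cells and 100% = wells holding medium but no cells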
The depositor's hits bear a star.

What do the screens show for `CCOc1ccc(C/C(N)=N/n2cnnc2)cc1`?
FLuc inhib CS: -5.8; Platelet DG rel: 20.5; PPC-1+TRAIL kill: 14.9; FLuc act counter: 1.1; C8 TRAIL sens: -15.6; PPC1 cytotox: 16.8

What do the screens show for `CCCCn1c(/C=N/Nc2nc3ccccc3[nH]2)nc2ccccc21`?
FLuc inhib CS: 8.5; Platelet DG rel: 3.7; PPC-1+TRAIL kill: 0.4; FLuc act counter: 0.9; C8 TRAIL sens: 27.0

What do the screens show for `CC(=O)C1=C(C)NC(SCC(N)=O)=C(C#N)C1c1cccs1` (stereo not drawn)?
FLuc inhib CS: -1.9; Platelet DG rel: -6.2; PPC-1+TRAIL kill: 17.8; FLuc act counter: 1; C8 TRAIL sens: -6.1; PPC1 cytotox: 10.6

Results for Cc1cc2sc(NC(=O)c3ccco3)nc2cc1Cl ?
Platelet DG rel: 8.1; C8 TRAIL sens: 41.5

Results for O=C1c2ccccc2C(=O)C1c1ccc2ccccc2n1 ?
FLuc inhib CS: 90.7*; Platelet DG rel: 17.7; PPC-1+TRAIL kill: 83.7*; FLuc act counter: 0.1; C8 TRAIL sens: 83.6*; PPC1 cytotox: 80.3*

What do the screens show for `O=C(c1ccc2c(c1)OCO2)N(CC1CCCO1)C1(C(=O)NC2CCCCC2)CCCCC1` (stereo not drawn)?
FLuc inhib CS: -6.2; Platelet DG rel: 2.0; PPC-1+TRAIL kill: 7.1; FLuc act counter: 1.1; C8 TRAIL sens: 4.3

Results for CCCS(=O)(=O)NC(=O)C1(C)CCCN(C(=O)c2c(OC)cccc2OC)C1 (stereo not drawn) ?
C8 TRAIL sens: -10.1

Results for COc1cc(C(=O)OCC(=O)c2cc(C)n(CC3CCCO3)c2C)cc(OC)c1C (stereo not drawn) ?
C8 TRAIL sens: 7.0

How did COc1ccc(NC(=O)c2cc(C3CCCCN3C(=O)CCc3ccccc3)on2)c(C)c1 (stereo not drawn) do in these assays?
C8 TRAIL sens: -16.1

What do the screens show for `CN1CCOc2c1cnn(CCO)c2=O`?
C8 TRAIL sens: 2.5

How did O=C(O/N=C1/CCCc2occc21)c1ccc(Cl)cc1Cl do in these assays?
Platelet DG rel: -10.4; PPC-1+TRAIL kill: 13.7; C8 TRAIL sens: 0.7

What do the screens show for `O=C(NCc1cccnc1)C1CCCN(S(=O)(=O)c2ccccc2)C1` (stereo not drawn)?
FLuc inhib CS: 2.4; Platelet DG rel: -0.8; PPC-1+TRAIL kill: 6.6; FLuc act counter: 1; C8 TRAIL sens: 16.1; PPC1 cytotox: 9.0

Results for Nc1cccc(-c2cc3ccccc3oc2=O)c1 ?
FLuc inhib CS: 17.8; Platelet DG rel: -10.4; PPC-1+TRAIL kill: -21.2; FLuc act counter: 0.8; C8 TRAIL sens: 6.1

How did O=C(c1[nH]c(C(F)(F)F)nc1-c1ccccc1)N1CCc2c([nH]c3ccccc23)C1 do in these assays?
C8 TRAIL sens: 10.7

How did Cc1ccc2cc(/C=N/NC(=O)c3ccc(F)cc3)c(Cl)nc2c1 do in these assays?
FLuc inhib CS: -0.1; Platelet DG rel: 4.4; FLuc act counter: 1; C8 TRAIL sens: 5.9

Results for CCOc1ccc(NC(=O)Nc2cccc(C)n2)cc1 ?
Platelet DG rel: 1.6; C8 TRAIL sens: 12.6

Results for CCCn1c(NC(=O)C2CCN(S(=O)(=O)c3cccs3)CC2)nc2ccccc21 ?
FLuc inhib CS: -7.2; Platelet DG rel: 5.4; PPC-1+TRAIL kill: 11.2; FLuc act counter: 1.1; C8 TRAIL sens: 33.9; PPC1 cytotox: 9.6

What do the screens show for `CCOc1ccc(C(=O)Nc2cc(C)ccn2)cc1`?
FLuc inhib CS: 97.3*; Platelet DG rel: 75.9*; PPC-1+TRAIL kill: 91.5*; FLuc act counter: 0; C8 TRAIL sens: 89.9*; PPC1 cytotox: 90.5*

Results for COc1cc(SC)ccc1C(=O)Nc1ccc2c(c1)OCCO2 ?
FLuc inhib CS: 82.6*; Platelet DG rel: 4.3; PPC-1+TRAIL kill: 68.0*; FLuc act counter: 0.2; C8 TRAIL sens: 66.0*; PPC1 cytotox: 65.2*

Results for Fc1cccc(Cl)c1C1SCc2nc3ccccc3n21 (stereo not drawn) ?
C8 TRAIL sens: 15.8

Results for Cc1ccc(OCc2nc3ccccc3[nH]2)cc1 ?
FLuc inhib CS: 87.5*; Platelet DG rel: -2.2; PPC-1+TRAIL kill: 48.9; FLuc act counter: 0.1; C8 TRAIL sens: 30.2; PPC1 cytotox: 42.6

How did CSc1ccccc1C(=O)Nc1nc2ccccc2[nH]1 do in these assays?
FLuc inhib CS: 22.7; Platelet DG rel: 26.2; PPC-1+TRAIL kill: 10.6; FLuc act counter: 0.8; C8 TRAIL sens: 13.1

How did Cc1ccc(NCc2ccccc2O)c(C)c1 do in these assays?
FLuc inhib CS: -4.6; Platelet DG rel: 5.7; PPC-1+TRAIL kill: 9.6; FLuc act counter: 1; C8 TRAIL sens: 1.6; PPC1 cytotox: 9.6

What do the screens show for `Nc1ccc(O)c(-c2nc3ccccc3s2)c1`?
FLuc inhib CS: 21.4; Platelet DG rel: 9.8; PPC-1+TRAIL kill: -2.2; FLuc act counter: 0.8; C8 TRAIL sens: 10.6

How did CCC(C(=O)NC1CCCC1)n1c(C2CCCC2)nc2ccccc21 (stereo not drawn) do in these assays?
C8 TRAIL sens: -1.5

What do the screens show for `CC(=C/c1ccccc1)/C=N/NC(=O)c1ccccn1`?
Platelet DG rel: 29.6; PPC-1+TRAIL kill: 81.5*; C8 TRAIL sens: 85.5*; PPC1 cytotox: 81.2*

How did O=C(NC1CC1)c1ccc(-c2nc3ccccc3s2)s1 do in these assays?
FLuc inhib CS: 95.9*; Platelet DG rel: 26.8; PPC-1+TRAIL kill: 92.9*; FLuc act counter: 0; C8 TRAIL sens: 91.2*; PPC1 cytotox: 92.8*

What do the screens show for `Cc1cc(C)c2c(N)c(C(=O)Nc3nccs3)sc2n1`?
FLuc inhib CS: 94.5*; Platelet DG rel: 2.7; PPC-1+TRAIL kill: 81.7*; FLuc act counter: 0.1; C8 TRAIL sens: 81.3*; PPC1 cytotox: 80.8*

How did CCn1c(SC)nc2c(c1=O)SC(C)C2 (stereo not drawn) do in these assays?
FLuc inhib CS: -5.6; Platelet DG rel: 0.2; PPC-1+TRAIL kill: 3.3; FLuc act counter: 1.1; C8 TRAIL sens: -3.4; PPC1 cytotox: 3.6

How did Cc1nc(N)nc(N)c1/C=C/C(C)(C)c1ccc(Cl)cc1 do in these assays?
FLuc inhib CS: -1.1; Platelet DG rel: -1.3; PPC-1+TRAIL kill: 51.2*; FLuc act counter: 1; C8 TRAIL sens: 75.7*; PPC1 cytotox: 47.7

What do the screens show for `COc1ccc(OCC(=O)N/N=C(\CCC(=O)O)c2cccs2)cc1`?
FLuc inhib CS: -1.1; Platelet DG rel: -4.0; PPC-1+TRAIL kill: 14.4; FLuc act counter: 1; C8 TRAIL sens: 0.4; PPC1 cytotox: 10.1

How did C[C@@H]1CCCCO[C@H](CN(C)Cc2ccc3c(c2)OCO3)[C@@H](C)CN([C@H](C)CO)C(=O)c2cc(NC(=O)c3ccccc3)ccc2O1 do in these assays?
C8 TRAIL sens: -5.2

Results for COc1ccc(-c2cc(=O)c3c(O)c(OC)c(O)cc3o2)cc1 ?
FLuc inhib CS: 90.1*; Platelet DG rel: -4.1; PPC-1+TRAIL kill: 64.2*; FLuc act counter: 0.1; C8 TRAIL sens: 70.2*; PPC1 cytotox: 63.8*

What do the screens show for `CCOc1ccc(NS(=O)(=O)c2cccs2)cc1S(=O)(=O)N1CCCC1`?
C8 TRAIL sens: 0.7
